Laboratory results as given in article PMC6400527 (The Journal of General Physiology, 2019).
Where two headings read alike, the source gives them in different places. Values belong to the compound of their own block, whether it stands above or below them.

Tests used:
[1] = test system: gA^−(13) channels in DC18:1PC/n-decane bilayer; test: gA single-channel electrophysiology, gA−; type: biochemical; conditions: mean ± SE, n = 3–4
How it was run: (§1)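 Bilayer of DC18:1PC in n-decane formed across a 1–1.5 mm Teflon hole. It was co-doped with AgA(15) (total a few pM) and gA−(13) (~10-fold higher). Test compound from DMSO stock was added to both sides at increasing concentrations. Patches were isolated with 20–40 µm punch electrodes in 1 M NaCl, 10 mM HEPES pH 7, 25 ± 1°C, ±200 mV. Signals were filtered at 5 kHz, sampled at 20 kHz, then filtered at 200–500 Hz. Events were detected by a transition-based algorithm. Lifetimes came from single-exponential fits of survivor histograms, normalized to no-drug lifetimes in the same experiment. n = 3–4.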

[2] = Bilayer elastic coefficient HB / property altered, from lifetimes of gA−; conditions: for bilayer property primarily altered: single-channel electrophysiology; for decrease of HB (bilayer elastic coefficient): 100 µM, HB of unmodified bilayer ∼22 kBT/nm^2
[3] = test system: AgA(15) channels in DC18:1PC/n-decane bilayer; test: gA single-channel electrophysiology, AgA; type: biochemical; conditions: mean ± SE, n = 3–4
How it was run: as §1

[4] = ref Karson et al., 1993; Bolo et al., 2000; cited from earlier work
[5] = molecular target: [Ala^1]gA, 15-amino-acid analogue of gramicidin A; test: single-channel electrophysiology
[6] = molecular target: [Ala^1]gA, 15-amino-acid analogue of gramicidin A; test: single-channel electrophysiology; remark: listed apart in the source
[7] = molecular target: [Ala^1]gA, 15-amino-acid analogue of gramicidin A; test: single-channel electrophysiology; remark: listed apart in the source
[8] = molecular target: [Ala^1]gA, 15-amino-acid analogue of gramicidin A; test: single-channel electrophysiology; remark: listed apart in the source
[9] = molecular target: [Ala^1]gA, 15-amino-acid analogue of gramicidin A; test: single-channel electrophysiology; remark: listed apart in the source
[10] = molecular target: [Ala^1]gA, 15-amino-acid analogue of gramicidin A; test: single-channel electrophysiology; remark: listed apart in the source
[11] = molecular target: des-(D-Val-Gly)gA^−, chain-shortened enantiomer of gramicidin A; test: single-channel electrophysiology
[12] = molecular target: des-(D-Val-Gly)gA^−, chain-shortened enantiomer of gramicidin A; test: single-channel electrophysiology; remark: listed apart in the source
[13] = molecular target: des-(D-Val-Gly)gA^−, chain-shortened enantiomer of gramicidin A; test: single-channel electrophysiology; remark: listed apart in the source
[14] = molecular target: des-(D-Val-Gly)gA^−, chain-shortened enantiomer of gramicidin A; test: single-channel electrophysiology; remark: listed apart in the source
[15] = molecular target: des-(D-Val-Gly)gA^−, chain-shortened enantiomer of gramicidin A; test: single-channel electrophysiology; remark: listed apart in the source
[16] = molecular target: des-(D-Val-Gly)gA^−, chain-shortened enantiomer of gramicidin A; test: single-channel electrophysiology; remark: listed apart in the source

Compound: CN(C)CCC=C1c2ccccc2CCc2ccccc21 [Amitriptyline]
τAD,13/τcntrl,13 (normalized gA−(13) lifetime) ([1]; 100 µM): 1.6 ± 0.1 | bilayer property primarily altered [2]: intrinsic curvature | τAD,15/τcntrl,15 (normalized AgA(15) lifetime) ([3]; 100 µM): 1.5 ± 0.1

Compound: CN(C)CCCC1(c2ccc(F)cc2)OCc2cc(C#N)ccc21 (centres unmarked) [Citalopram (R−), Citalopram]
τAD,13/τcntrl,13 (normalized gA−(13) lifetime) ([1]; 250 µM): 1.8 ± 0.1 | τAD,15/τcntrl,15 (normalized AgA(15) lifetime) ([3]; 250 µM): 1.78 ± 0.04

Compound: CN(C)CCCC1(c2ccc(F)cc2)OCc2cc(C#N)ccc21 (centres unmarked) [Citalopram (S+), Citalopram]
τAD,13/τcntrl,13 (normalized gA−(13) lifetime) ([1]; 250 µM): 2.0 ± 0.2 | τAD,15/τcntrl,15 (normalized AgA(15) lifetime) ([3]; 250 µM): 1.9 ± 0.2

Compound: CN(C)CCCC1(c2ccc(F)cc2)OCc2cc(C#N)ccc21 (centres unmarked) [Citalopram]
bilayer property primarily altered [2]: intrinsic curvature

Compound: CNCCC(Oc1ccc(C(F)(F)F)cc1)c1ccccc1 (centres unmarked) [Fluoxetine (R−), Fluoxetine]
τAD,13/τcntrl,13 (normalized gA−(13) lifetime) ([1]; 100 µM): 3.1 ± 0.6 | decrease of HB (bilayer elastic coefficient) [2]: ~3.0 ± 0.3 kBT/nm^2 | τAD,15/τcntrl,15 (normalized AgA(15) lifetime) ([3]; 100 µM): 2.3 ± 0.3

Compound: CNCCC(Oc1ccc(C(F)(F)F)cc1)c1ccccc1 (centres unmarked) [Fluoxetine (S+), Fluoxetine]
τAD,13/τcntrl,13 (normalized gA−(13) lifetime) ([1]; 100 µM): 2.9 ± 0.4 | decrease of HB (bilayer elastic coefficient) [2]: ~2.3 ± 0.5 kBT/nm^2 | τAD,15/τcntrl,15 (normalized AgA(15) lifetime) ([3]; 100 µM): 2.3 ± 0.3

Compound: CNCCC(Oc1ccc(C(F)(F)F)cc1)c1ccccc1 (centres unmarked) [Fluoxetine]
bilayer property primarily altered [2]: bilayer elasticity | concentration in brain [4]: up to 10 µM

Compound: CN(C)CCCN1c2ccccc2CCc2ccccc21 [Imipramine]
τAD,13/τcntrl,13 (normalized gA−(13) lifetime) ([1]; 100 µM): 1.5 ± 0.1 | decrease of HB (bilayer elastic coefficient) [2]: ~1.3 ± 0.9 kBT/nm^2 | bilayer property primarily altered [2]: intrinsic curvature | τAD,15/τcntrl,15 (normalized AgA(15) lifetime) ([3]; 100 µM): 1.4 ± 0.1

normalised single-channel (dimer) lifetime τ (AD,15)/τ (cntrl,15) [5]: 1.78 | normalised single-channel (dimer) lifetime τ (AD,15)/τ (cntrl,15) [6]: 2.3 | normalised single-channel (dimer) lifetime τ (AD,15)/τ (cntrl,15) [7]: 2.3 | normalised single-channel (dimer) lifetime τ (AD,15)/τ (cntrl,15) [8]: 1.9 | normalised single-channel (dimer) lifetime τ (AD,15)/τ (cntrl,15) [9]: 1.4 | normalised single-channel (dimer) lifetime τ (AD,15)/τ (cntrl,15) [10]: 1.5
Compound: [Ala^1]gA, 15-amino-acid analogue of gramicidin A (peptide)

normalised single-channel (dimer) lifetime τ (AD,13)/τ (cntrl,13) [11]: 1.8 | normalised single-channel (dimer) lifetime τ (AD,13)/τ (cntrl,13) [12]: 3.1 | normalised single-channel (dimer) lifetime τ (AD,13)/τ (cntrl,13) [13]: 2.9 | normalised single-channel (dimer) lifetime τ (AD,13)/τ (cntrl,13) [14]: 2 | normalised single-channel (dimer) lifetime τ (AD,13)/τ (cntrl,13) [15]: 1.5 | normalised single-channel (dimer) lifetime τ (AD,13)/τ (cntrl,13) [16]: 1.6
Compound: des-(D-Val-Gly)gA^−, chain-shortened enantiomer of gramicidin A (peptide)
